Test results reported in ChEMBL document CHEMBL1221407, “Anthraquinone, cyclopentanone, and naphthoquinone derivatives from the sea fan-derived fungi Fusarium spp. PSU-F14 and PSU-F135” (J Nat Prod, 2010).
≈ marks a conversion by molar mass, not a printed value. Calls of active or inactive are those of the source. The rule behind the calls is not given here.

Tests used:
MCF7 = experiment: Cytotoxicity against human MCF7 cells; assay type: functional, cell-based
Method in brief: (§1)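 KB (oral human carcinoma) and MCF-7 (human breast cancer) cells; resazurin microplate assay.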

[1] = system: Mycobacterium tuberculosis; experiment: Antimycobacterial activity against Mycobacterium tuberculosis H37Ra by green fluorescent protein-based fluorescent assay; assay type: functional
Vero = experiment: Cytotoxicity against african green monkey Vero cells; assay type: cell-based, Chlorocebus sabaeus
Method in brief: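 Vero cells (African green monkey kidney fibroblasts), noncancerous; run in triplicate by the method of Hunt and co-workers.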

Plasmodium falciparum = experiment: Antimalarial activity against multidrug-resistant Plasmodium falciparum K1 by microculture radioisotope technique; assay type: functional, organism-based
KB = experiment: Cytotoxicity against human KB cells; assay type: functional, cell-based; method in brief: as §1
Nannizzia gypsea = experiment: Antimicrobial activity against Microsporum gypseum by colorimetric broth microdilution test; assay type: functional
Method in brief: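 Colorimetric broth microdilution run to CLSI M38-A (broth dilution method for filamentous fungi) and Drummond and Waigh.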

Cryptococcus neoformans = experiment: Antimicrobial activity against Cryptococcus neoformans by colorimetric broth microdilution test; assay type: functional
Method in brief: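 Colorimetric broth microdilution run to CLSI M27-A2 (reference broth dilution method for yeasts) and Drummond and Waigh.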

[2] = Chlorocebus sabaeus, Vero, read-out: IC50
[3] = Plasmodium falciparum, K1, read-out: IC50
[4] = Homo sapiens, KB, read-out: IC50

COc1cc(O)c2c(c1O)[C@H](O)[C@H]1C[C@](C)(O)[C@H](O)[C@@H](O)[C@@H]1C2=O [9ALPHA-HYDROXYHALOROSELLINIA A]
IC50 (MCF7): 6.2 µM
MIC [1]: 39 µM (≈ 13.3 µg/mL)
IC50 (Vero; [2]): 54 µM
IC50 (Plasmodium falciparum; [3]): 25 µM
IC50 (KB; [4]): 49 µM

COc1cc(O)c2c(c1O)C(=O)c1cc(C)ccc1C2=O [AUSTROCORTIRUBIN]
IC50 (MCF7): 6.3 µM
MIC [1]: inactive
IC50 (Vero; vero): Not Active
IC50 (Plasmodium falciparum): Not Active
IC50 (KB; kb): Not Active

COC1=CC(=O)c2c(cc3c(c2O)C[C@@H](O)[C@@](C)(O)C3)C1=O [NIGROSPORIN B]
IC50 (MCF7): 5.4 µM
MIC [1]: 41 µM (≈ 12.5 µg/mL)
IC50 (Vero; [2]): 29 µM
IC50 (Plasmodium falciparum; [3]): 13 µM
IC50 (KB; [4]): 88 µM

CO[C@@H]1CC(=O)c2c(O)c(C)c3cc(C)oc3c2[C@@H]1O [FUSARNAPHTHOQUINONE B]
MIC (Nannizzia gypsea): > 200 µM
MIC (Cryptococcus neoformans): > 200 µM

COc1cccc2c1C(=O)c1c(O)c3c(c(O)c1C2=O)C[C@@](O)(C(=O)CO)C[C@@H]3O[C@H]1C[C@H](N)[C@H](O)[C@H](C)O1 [DOXORUBICIN]
IC50 (MCF7): 2.18 µM
IC50 (KB; [4]): 0.33 µM

COc1cc(O)c2c(c1O)[C@H](O)[C@H]1C[C@](C)(O)[C@H](O)C[C@@H]1C2=O
IC50 (MCF7): 15 µM
MIC [1]: inactive
IC50 (Vero; [2]): 57 µM
IC50 (Plasmodium falciparum): Not Active
IC50 (KB; [4]): 19 µM

COC1=CC(=O)c2c(O)c(C)c(CC(C)=O)c(O)c2C1=O [JAVANICIN]
IC50 (MCF7): 13 µM
MIC [1]: inactive
IC50 (Vero; [2]): 170 µM
IC50 (Plasmodium falciparum; [3]): 12 µM
IC50 (KB; [4]): 5.7 µM

COc1cc(O)c2c(c1O)[C@@H](O)[C@@H](CC(C)=O)[C@@H](CO)C2=O [FUSARNAPHTHOQUINONE A]
IC50 (MCF7): 22 µM
MIC [1]: inactive
IC50 (Vero; vero): Not Active
IC50 (Plasmodium falciparum): Not Active
IC50 (KB; [4]): 130 µM

COC1=CC(=O)c2c(O)c3c(c(O)c2C1=O)C=C(C)OC3 [ANHYDROFUSARUBIN]
IC50 (MCF7): 0.9 µM
MIC [1]: 87 µM (≈ 25.1 µg/mL)
IC50 (Vero; [2]): 58 µM
IC50 (Plasmodium falciparum; [3]): 14 µM
IC50 (KB; [4]): 2 µM

COC1=CC(=O)c2c(O)c3c(c(O)c2C1=O)C[C@](C)(O)[C@H](O)[C@H]3O [BOSTRYCIN]
IC50 (MCF7): 2.7 µM
MIC [1]: inactive
IC50 (Vero; [2]): 4.2 µM
IC50 (Plasmodium falciparum; [3]): 9.8 µM
IC50 (KB; [4]): 0.9 µM

COC1=CC(=O)c2c(O)c3c(c(O)c2C1=O)CC(C)(O)OC3 (stereo not given) [FUSARUBIN]
IC50 (MCF7): 9.8 µM
MIC [1]: inactive
MIC (Nannizzia gypsea): > 200 µM
MIC (Cryptococcus neoformans): > 200 µM
IC50 (Vero; [2]): 79 µM
IC50 (Plasmodium falciparum): Not Active
IC50 (KB; [4]): 14 µM

NNC(=O)c1ccncc1 [ISONIAZID]
MIC [1]: 0.17 µM (≈ 0.0233 µg/mL)

Cc1c2ccncc2c(C)c2c1[nH]c1ccccc12 [ELLIPTECINE]
IC50 (Vero; [2]): 4.47 µM
IC50 (KB; [4]): 1.1 µM

C[C@H]1[C@@H](O)O[C@@H]2O[C@@]3(C)CC[C@H]4[C@H](C)CC[C@@H]1[C@@]24OO3 [ARTENIMOL]
IC50 (Plasmodium falciparum; [3]): 0.004 µM
